Rows were chosen to be rich in hits. Some 3.5% of all compounds tested hit in one or more screens of this group.
MrgX1 PAM: human MrgX1 positive allosteric modulation, primary screen; Q96LB2; MrgX1-HEK293, Fluo-4 calcium flux, FDSS; stronger effect = higher value; B-score at 10 µM; 310,000 compounds, 0.63% hits; AID 588675;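 active means plate-corrected calcium response at least 3 library SD above typical, normal starting fluorescence, not activating the receptor alone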;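 further: compound read alongside a low EC10 to EC30 dose of BAM8-22 agonist; peak minus trough fluorescence over baseline measured at the second addition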
Target sequence (Q96LB2 whole entry, looked up): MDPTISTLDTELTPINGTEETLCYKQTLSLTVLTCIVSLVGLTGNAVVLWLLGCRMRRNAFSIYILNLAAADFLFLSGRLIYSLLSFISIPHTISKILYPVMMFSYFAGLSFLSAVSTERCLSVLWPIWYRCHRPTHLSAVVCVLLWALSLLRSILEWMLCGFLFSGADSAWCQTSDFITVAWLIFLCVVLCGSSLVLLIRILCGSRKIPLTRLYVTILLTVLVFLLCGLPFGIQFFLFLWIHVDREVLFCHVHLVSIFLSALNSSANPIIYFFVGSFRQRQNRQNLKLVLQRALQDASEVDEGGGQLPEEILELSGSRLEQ
MrgX1 antagonist: antagonists of human MrgX1 receptor; Q96LB2; MRGX1-HEK293 calcium flux, Fluo-4, BAM8-22 antagonism; stronger effect = lower value; B-score at 10 µM; 310,000 compounds, 1.3% hits;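 active means calcium-response B-score plate-corrected more than 3 library SD below zero, starting fluorescence within 5 deviations, no agonist response on first addition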;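 further: peak minus trough fluorescence over baseline after final BAM8-22 challenge near maximal dose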
RGS4 block: human RGS4 inhibition; P49798; HEK293 M3R/RGS4 inducible, Fluo-4 calcium flux; stronger effect = higher value; triggered by carbachol at its EC20; B-score at 10 µM; 310,000 compounds, 0.45% hits;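 active means B-score, a plate-corrected calcium signal, over three deviations above library mean, with baseline fluorescence within five deviations of library mean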;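 further: RGS4 expression induced by doxycycline in cells with stable M3 receptor; B-score is computed from the integrated fluorescence ratio over baseline after carbachol; higher B-score means a larger calcium signal and so more RGS4 inhibition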
Target sequence (P49798 whole entry, looked up): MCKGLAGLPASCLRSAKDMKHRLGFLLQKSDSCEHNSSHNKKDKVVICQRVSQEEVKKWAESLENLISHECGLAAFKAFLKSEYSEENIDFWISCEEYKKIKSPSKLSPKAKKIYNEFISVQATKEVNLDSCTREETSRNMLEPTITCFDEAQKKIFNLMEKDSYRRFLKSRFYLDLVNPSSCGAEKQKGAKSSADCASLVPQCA
MrgX1 agonist: agonists of human MrgX1 receptor; AID 588627; Q96LB2; 310,000 compounds, 0.44% hits; MrgX1-HEK293 cells, Fluo-4 calcium fluorescence, agonist mode; stronger effect = higher value; B-score at 10 µM;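 active means calcium response B-score plate-corrected fluorescence ratio at least 3 library SD, with starting fluorescence B-score inside 5 SD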
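System – MrgX1-expressing HEK293 cells · Incubation – cells plated overnight, dye loaded 0.5 h 37 °C, 0.5 h room temperature · Technique – kinetic Fluo-4 NW fluorescence of intracellular calcium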
RGS4 pot: potentiators or activators of RGS4; B-score at 10 µM; HEK293 M3R/inducible RGS4, carbachol calcium flux Fluo4; stronger effect = lower value; 310,000 compounds, 0.92% hits;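 active means B-score of the integrated calcium signal more than 4 SD below the library mean, with starting fluorescence not abnormally high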;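 further: negative B-score means reduced calcium response which marks RGS4 activation or potentiation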
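System – HEK293 FlpIn-TREx cells, stable M3R, doxycycline-inducible RGS4 · Reagent – ECmax carbachol challenge · Times – compound preincubation 20 min at room temperature before agonist · Technique – Fluo4 fluorescence kinetic imaging of calcium · Measure – B score of integrated Fluo4 ratio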
RGS4 inh valid: validation of RGS4 inhibitors | shares compounds with RGS4 block | HEK293 M3R/RGS4, carbachol calcium Fluo-4 fluorescence; carbachol added at its EC20; 0 = buffer wells, 100 = carbachol control | calcium response, % at 10 µM | 1,700 compounds, 65% hits;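 active means duplicate-averaged calcium response above the buffer-only control mean plus 5 SD of those controls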;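 further: integrated fluorescence ratio F max minus min over baseline F0; higher response in RGS4-induced cells means RGS4 inhibition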
M3R Ca ctr: non-induced cell nonspecific activity of RGS4 inhibitors. shares compounds with RGS4 block. 1,900 compounds, 20% hits. HEK293 M3R non-induced, carbachol calcium Fluo-4; submaximal (EC20) carbachol stimulus; buffer wells 0%, carbachol control wells 100%. activity (percent), % at 10 µM. AID 493000; call rule not given here;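 further: RGS4 induction absent so cells express M3R without RGS4; higher means more calcium signal and flags a non-specific hit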
M3R basal Ca ctr: second RGS4 inhibitor counter-screen in uninduced cells lacking carbachol; AID 493001; calcium response (agonist-mode artifact), % at 10 µM; HEK293 M3R/RGS4 non-induced, Fluo-4 calcium, no carbachol; normalised: buffer wells 0%, carbachol wells 100%; shares compounds with RGS4 block; 1,900 compounds, 22% hits;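 active means duplicate-averaged calcium rise in uninduced cells above buffer wells' mean plus 5 SD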
Large screens that a line does not name were inactive (follow-up assays come after a bar, where shown).

CCN(CC(=O)NCc1ccc(F)cc1)C(=O)CN1CCN(c2cc(Cl)ccc2C)CC1	none
CCN(Cc1ccccc1)C(=O)c1cccc(S(=O)(=O)N2CCN(Cc3ccccc3)CC2)c1	none
COc1ccc(C(=O)/C=C/c2ccccc2)c(O)c1	none | RGS4 inh valid inactive | M3R Ca ctr inactive | M3R basal Ca ctr inactive
CCOP1(=O)OCC2OC(n3cnc4c(N)ncnc43)C(O)C2O1 (stereo not drawn)	none
Cn1nc(C(=O)N2CCN(c3ccccn3)CC2)c2ccccc2c1=O	none
CC(C)c1ccc(OCCCCN2CCCCC2)cc1	none
COc1ccccc1NC(=O)NC1(C(=O)NCC2CCCO2)CCCCC1 (stereo not drawn)	none
Cc1ccc2occ(/C=N/NC(N)=S)c(=O)c2c1	RGS4 block 11 | RGS4 inh valid 54% | M3R Ca ctr 66% | M3R basal Ca ctr inactive
CC(C)C(C(=O)NC1CCCC1)N(CC1CCCO1)C(=O)CNS(=O)(=O)c1ccc(F)cc1 (stereo not drawn)	none
COc1ccc(-c2nnc(Nc3ccc(OC)c(C(=O)N4CCCCC4)c3)c3ccccc23)cc1	none | M3R Ca ctr inactive | M3R basal Ca ctr inactive
O=[N+]([O-])c1cc(F)c2cccnc2c1O	none
CCOc1ccc(C(=O)CCN2CCCCCC2)cc1	RGS4 block 11 | RGS4 inh valid inactive | M3R Ca ctr inactive | M3R basal Ca ctr 20%
O=C(/C=C/c1ccc(NC(=O)c2ccccc2-c2ccccc2C(=O)O)cc1)c1ccccc1	RGS4 block 27.9 | RGS4 inh valid 60.5% | M3R Ca ctr inactive | M3R basal Ca ctr 13.0%
O=[n+]1cc(-c2cccc3ccccc23)n([O-])c2c1CCC2	RGS4 block 4.9 | RGS4 inh valid inactive | M3R Ca ctr inactive | M3R basal Ca ctr inactive
CCn1c(=O)c([N+](=O)[O-])c(Cl)c2ccccc21	MrgX1 PAM 10, RGS4 block 6.6 | RGS4 inh valid 8.5% | M3R Ca ctr inactive | M3R basal Ca ctr 9.5%
Cc1cc(-n2c(C)cc(C(=O)COc3ccccc3[N+](=O)[O-])c2C)no1	RGS4 block 5.14 | RGS4 inh valid inactive | M3R Ca ctr inactive | M3R basal Ca ctr inactive
Cc1ccc(-c2nc3cnccn3c2Nc2c(C)cccc2C)o1	RGS4 block 6.35 | RGS4 inh valid 8.0% | M3R Ca ctr inactive | M3R basal Ca ctr 25.5%
CCOc1ccc(-c2c(C(=O)N/N=C/c3ccc(C)cc3)nnn2-c2nonc2N)cc1	none | RGS4 inh valid inactive | M3R Ca ctr inactive | M3R basal Ca ctr inactive
CC(CN1C(C)CCCC1C)OC(=O)c1cccc(Br)c1 (stereo not drawn)	none
CCCn1c(C(CO)Nc2nc(-c3cccc(Br)c3)cs2)nc2ccccc21 (stereo not drawn)	RGS4 block 10 | RGS4 inh valid 32% | M3R Ca ctr inactive | M3R basal Ca ctr inactive
O=C(CN(C(=O)CNS(=O)(=O)c1ccc(F)cc1)c1ccc(F)cc1)NCc1ccco1	none | RGS4 inh valid inactive | M3R Ca ctr inactive | M3R basal Ca ctr inactive
CSCCC(NS(=O)(=O)c1ccc(C)cc1)C(=O)NC1CCCCC1 (stereo not drawn)	none | RGS4 inh valid inactive | M3R Ca ctr inactive | M3R basal Ca ctr inactive
COc1ccc(Cn2c(=O)c3[nH]cnc3n(-c3ccccc3C)c2=O)cc1	RGS4 block 7.8 | RGS4 inh valid 15% | M3R Ca ctr 38% | M3R basal Ca ctr inactive
COc1ccc(CCNC(=O)CC2COc3ccccc3O2)cc1OC (stereo not drawn)	RGS4 block 13 | RGS4 inh valid inactive | M3R Ca ctr inactive | M3R basal Ca ctr inactive
O=C1COc2ccc(C(=O)CCl)cc2N1	RGS4 block 13 | RGS4 inh valid 66% | M3R Ca ctr 58% | M3R basal Ca ctr 9.5%
CC(C)/C=C1\CC/C(=C\c2cccnc2)C1=O	none | M3R Ca ctr inactive | M3R basal Ca ctr inactive

Assay outcomes (PubChem)
